Reference: article PMC3960632 (British Journal of Cancer, 2014)

How the values were obtained:
recombinant AKR1C1-4 = conditions: ref Hebert et al, 2013; cited from earlier work
primary CLL cells = test: Primary CLL cell apoptosis; format: cell-based, human; conditions: 24 h; 0.5 mM BEZ, 5 μM MPA, 5.1 μM 4-MDDT; n=4 samples
Procedure, shortened: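 Patient blood mononuclear cells isolated on Ficoll, with consent and ethical approval. Co-cultured 10:1 on non-CD40L-expressing L-cell fibroblast stroma in 96-well plates. Treated in triplicate for 24 h against solvent control. Viability read by annexin V/propidium iodide staining and flow cytometry; n=4 patient samples ± s.e.m.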

[1] = tested on: HL-60, K562 and KG1a AML cell lines; test: Cumulative cell counts / viability of AML cell lines; format: cell-based; conditions: 7 days, 5 μM MPA, 50 μM 4-MDDT
Procedure, shortened: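 HL60, K562 and KG1a cells kept in RPMI-1640 with L-glutamine, 10% heat-inactivated FBS and penicillin/streptomycin at 37 °C, 5% CO2, passaged every 2 days at 0.25–1.5 × 10^6 cells/ml. Treated 7 days at 1 × 10^4 cells/well or 0.25 × 10^6 cells/ml in flasks, with DMSO/ethanol solvent controls. Cumulative viable counts by manual counting or flow cytometry with viable gates and counting beads. Mean of ≥3 experiments ± s.e.m.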

HL-60 cells = test: HL-60 differentiation; format: cell-based; conditions: 5 μM MPA, 50 μM 4-MDDT
Procedure, shortened: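 HL-60 cells grown in RPMI-1640 with 10% heat-inactivated FBS at 37 °C, 5% CO2. Treated 7 days and re-fed and re-treated every 2 days, with solvent controls. At day 7, PE-CD11b staining read by flow cytometry, mean of ≥3 experiments ± s.e.m. Cytospins from 75–100 μl of culture were air-dried, methanol-fixed and Jenner–Giemsa stained for morphology.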

[2] = Stability of the DMSO solution; format: physicochemical; conditions: solution in DMSO
recombinant AKR1C3 = biological target: T1, recombinant AKR1C3 (Homo sapiens, UniProt P42330); test: AKR1C-diaphorase; format: biochemical; conditions: freshly prepared solution
T1 sequence (P42330 1-323): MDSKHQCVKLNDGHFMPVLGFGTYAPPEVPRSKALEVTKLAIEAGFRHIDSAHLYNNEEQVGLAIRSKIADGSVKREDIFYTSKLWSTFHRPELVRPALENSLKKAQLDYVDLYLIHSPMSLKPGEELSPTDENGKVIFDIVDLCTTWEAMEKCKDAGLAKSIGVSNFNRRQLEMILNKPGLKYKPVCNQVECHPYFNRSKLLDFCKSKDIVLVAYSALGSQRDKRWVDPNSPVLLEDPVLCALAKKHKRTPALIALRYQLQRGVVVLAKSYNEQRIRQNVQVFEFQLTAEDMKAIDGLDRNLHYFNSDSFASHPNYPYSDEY

Q: Which “AKR1C3 selectivity in the CRT screen” value (recombinant AKR1C1-4) does the source give for `O=C(O)c1cccc(S(=O)(=O)N2CCc3ccccc3C2)c1` [A1, 3-(3,4-dihydro-1H-isoquinoline-2-sulphonyl)-benzoic acid] here?
A: AKR1C3-selective inhibitors

Q: For `O=C(N1CCOCC1)N1CCN(c2ccc(Cl)cc2)CC1` [A9, [4-(4-chloro-phenyl)-piperazin-1-yl]-morpholin-4-yl-methanone], which “AKR1C3 selectivity in the CRT screen” value (recombinant AKR1C1-4) is on record?
A: AKR1C3-selective inhibitors

Q: Which “apoptosis of CLL cells, single agent” value (primary CLL cells) does the source give for `CC(C)(Oc1ccc(CCNC(=O)c2ccc(Cl)cc2)cc1)C(=O)O` [BEZ, bezafibrate] here?
A: neither BEZ nor MPA as single agents markedly increased apoptosis

Q: With `CC(=O)O[C@]1(C(C)=O)CC[C@H]2[C@@H]3C[C@H](C)C4=CC(=O)CC[C@]4(C)[C@H]3CC[C@@]21C` [MPA, medroxyprogesterone acetate] as the molecule, how does the “AML cell killing when combined with BEZ” value ([1]; with 0.5 mM BEZ, NCI compounds at 10 times the IC50, 10 μM A1/A6/A9) read?
A: greatly enhanced AML cell killing

Q: What about the “anti-proliferative effect, agent alone” value ([1]; NCI compounds at 10 times the IC50) of the same molecule?
A: moderate but statistically anti-proliferative effect

Q: And the “apoptosis of CLL cells, single agent” value (primary CLL cells)?
A: neither BEZ nor MPA as single agents markedly increased apoptosis

Q: What about the “HL-60 cell differentiation in response to ATRA” value (HL-60 cells; day 7, with 10 nM ATRA) of the same molecule?
A: promoted the differentiation of HL-60 cells

Q: And the “HL-60 cell differentiation (CD11b, phenotypic changes) combined with BEZ” value (HL-60 cells; day 7, with 0.5 mM BEZ)?
A: strongly promoted HL-60 cell differentiation

Q: Which results are given for `CN(C)[C@@H]1C(O)=C(C(N)=O)C(=O)[C@@]2(O)C(O)=C3C(=O)c4c(O)cccc4[C@@](C)(O)[C@H]3C[C@@H]12` [tetracycline]?
A: chemical stability [2]: rapid conversion of the dissolved tetracycline to an unknown breakdown product; AKR1C3-inhibitory activity (recombinant AKR1C3): no AKR1C3-inhibitory activity
